# Assay results published in the M2OR odorant receptor database.
# What was measured:
# Settings in all cases: stereoisomer not certain
# O5AN1 = tested on: T1, O5AN1
# T1 sequence (whole entry): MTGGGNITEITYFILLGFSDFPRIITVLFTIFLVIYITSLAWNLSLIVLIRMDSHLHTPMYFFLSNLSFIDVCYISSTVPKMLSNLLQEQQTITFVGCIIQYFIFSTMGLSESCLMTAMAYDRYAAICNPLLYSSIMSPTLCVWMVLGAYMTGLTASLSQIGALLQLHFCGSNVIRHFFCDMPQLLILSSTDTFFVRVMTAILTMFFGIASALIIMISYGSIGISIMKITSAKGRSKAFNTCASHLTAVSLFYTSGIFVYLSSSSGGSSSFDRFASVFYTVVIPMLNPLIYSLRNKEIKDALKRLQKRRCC
# Outline: (§1)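 Values were gathered from published papers (main text and supplementary material), with extra details requested from the original authors when needed, and checked for typos and inconsistencies. Each receptor–molecule pair is called responsive (active) if the original authors judged the measured signal statistically different from baseline, and non-responsive (inactive) otherwise. Assay methods varied by source, often transient mammalian cell-line luciferase assays. Recorded details include cell line, G-protein, co-transfected protein and tags.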
# OR10A2 (Homo sapiens) = biological target: T2, OR10A2 (Homo sapiens) (UniProt Q9H208)
# T2 sequence (whole entry): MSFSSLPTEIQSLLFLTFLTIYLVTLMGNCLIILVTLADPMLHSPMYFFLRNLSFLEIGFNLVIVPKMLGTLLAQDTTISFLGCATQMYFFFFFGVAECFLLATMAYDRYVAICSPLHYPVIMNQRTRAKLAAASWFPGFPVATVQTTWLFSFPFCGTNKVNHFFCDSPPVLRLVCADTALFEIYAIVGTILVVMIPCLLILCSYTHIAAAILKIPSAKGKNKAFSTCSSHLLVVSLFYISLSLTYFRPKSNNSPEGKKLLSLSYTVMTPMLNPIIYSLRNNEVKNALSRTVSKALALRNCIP
# Outline: as §1
# OR10A4 (Homo sapiens) = biological target: T3, OR10A4 (Homo sapiens) (UniProt Q9H209)
# T3 sequence (whole entry): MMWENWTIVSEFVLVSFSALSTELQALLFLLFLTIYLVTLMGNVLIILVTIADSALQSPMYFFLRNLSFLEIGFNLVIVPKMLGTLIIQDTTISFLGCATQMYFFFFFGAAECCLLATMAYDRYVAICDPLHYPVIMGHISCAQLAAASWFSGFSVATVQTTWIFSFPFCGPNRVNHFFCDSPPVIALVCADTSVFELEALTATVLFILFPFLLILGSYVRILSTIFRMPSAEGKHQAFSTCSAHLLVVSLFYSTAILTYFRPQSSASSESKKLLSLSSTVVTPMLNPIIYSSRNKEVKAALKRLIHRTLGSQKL
# Outline: as §1
# OR10A5 (Homo sapiens) = biological target: T4, OR10A5 (Homo sapiens) (UniProt Q9H207)
# T4 sequence (whole entry): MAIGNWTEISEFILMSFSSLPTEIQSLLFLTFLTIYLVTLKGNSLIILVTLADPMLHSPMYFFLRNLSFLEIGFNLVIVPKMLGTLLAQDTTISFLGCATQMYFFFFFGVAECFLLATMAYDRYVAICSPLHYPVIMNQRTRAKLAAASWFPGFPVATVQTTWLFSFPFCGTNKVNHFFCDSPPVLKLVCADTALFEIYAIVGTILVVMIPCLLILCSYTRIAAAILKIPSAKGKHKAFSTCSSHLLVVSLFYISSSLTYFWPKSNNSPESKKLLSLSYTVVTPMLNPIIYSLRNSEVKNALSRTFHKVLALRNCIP
# Outline: as §1
# OR10A6 (Homo sapiens) = biological target: T5, OR10A6 (Homo sapiens) (UniProt Q8NH74)
# T5 sequence (whole entry): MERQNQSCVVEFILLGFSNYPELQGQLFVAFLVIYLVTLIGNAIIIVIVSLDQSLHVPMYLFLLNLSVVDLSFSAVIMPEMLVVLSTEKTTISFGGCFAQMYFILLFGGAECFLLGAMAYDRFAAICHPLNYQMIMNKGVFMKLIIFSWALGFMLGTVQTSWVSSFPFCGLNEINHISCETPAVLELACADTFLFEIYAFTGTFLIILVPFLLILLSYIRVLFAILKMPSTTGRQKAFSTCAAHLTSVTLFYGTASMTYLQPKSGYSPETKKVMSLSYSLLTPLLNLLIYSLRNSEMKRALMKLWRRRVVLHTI
# Outline: as §1
# OR10A7 (Homo sapiens) = biological target: T6, OR10A7 (Homo sapiens) (UniProt Q8NGE5)
# T6 sequence (whole entry): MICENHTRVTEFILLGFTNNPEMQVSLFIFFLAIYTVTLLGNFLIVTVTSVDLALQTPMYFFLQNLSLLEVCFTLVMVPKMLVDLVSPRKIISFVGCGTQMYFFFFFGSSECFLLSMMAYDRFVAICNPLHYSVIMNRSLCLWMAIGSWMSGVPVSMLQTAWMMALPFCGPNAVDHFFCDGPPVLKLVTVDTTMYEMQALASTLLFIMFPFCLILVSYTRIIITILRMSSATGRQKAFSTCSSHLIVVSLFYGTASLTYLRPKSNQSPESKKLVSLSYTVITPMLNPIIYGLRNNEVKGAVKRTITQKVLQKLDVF
# Outline: as §1
# OR10AC1 (Homo sapiens) = OR10AC1 (Homo sapiens) (UniProt Q8NH08)
# Chain of OR10AC1 (Homo sapiens) (Q8NH08 whole entry): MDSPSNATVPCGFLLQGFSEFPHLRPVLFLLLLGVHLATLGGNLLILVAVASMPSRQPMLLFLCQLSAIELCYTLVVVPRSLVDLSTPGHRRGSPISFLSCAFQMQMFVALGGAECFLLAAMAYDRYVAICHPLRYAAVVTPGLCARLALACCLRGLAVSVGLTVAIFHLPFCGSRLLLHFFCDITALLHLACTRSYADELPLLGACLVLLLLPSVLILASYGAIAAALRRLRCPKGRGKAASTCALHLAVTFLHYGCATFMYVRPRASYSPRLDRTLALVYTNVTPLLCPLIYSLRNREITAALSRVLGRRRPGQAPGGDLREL
# Outline: as §1
# OR10AD1 (Homo sapiens) = biological target: T7, OR10AD1 (Homo sapiens) (UniProt Q8NGE0)
# T7 sequence (whole entry): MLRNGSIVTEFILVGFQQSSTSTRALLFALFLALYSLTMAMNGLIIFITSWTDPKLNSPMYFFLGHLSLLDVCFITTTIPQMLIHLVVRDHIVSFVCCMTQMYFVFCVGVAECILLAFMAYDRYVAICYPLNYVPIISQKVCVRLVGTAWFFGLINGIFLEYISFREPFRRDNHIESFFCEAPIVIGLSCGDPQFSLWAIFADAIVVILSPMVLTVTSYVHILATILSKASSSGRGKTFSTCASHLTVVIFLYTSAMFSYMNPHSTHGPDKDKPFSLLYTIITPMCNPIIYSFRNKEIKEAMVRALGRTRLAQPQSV
# Outline: as §1
# OR10AG1 (Homo sapiens) = biological target: T8, OR10AG1 (Homo sapiens) (UniProt Q8NH19)
# T8 sequence (whole entry): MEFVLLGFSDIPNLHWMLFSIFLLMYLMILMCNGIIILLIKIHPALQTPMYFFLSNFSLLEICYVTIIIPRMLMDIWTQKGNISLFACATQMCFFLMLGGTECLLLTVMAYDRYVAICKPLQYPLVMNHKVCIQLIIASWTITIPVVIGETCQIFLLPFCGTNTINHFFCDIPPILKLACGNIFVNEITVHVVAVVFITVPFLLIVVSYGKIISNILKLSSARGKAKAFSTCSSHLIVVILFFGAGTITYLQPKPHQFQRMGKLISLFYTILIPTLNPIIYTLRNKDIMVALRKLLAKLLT
# Outline: as §1
# OR10C1 (Homo sapiens) = biological target: T9, OR10C1 (Homo sapiens) (UniProt Q96KK4)
# T9 sequence (whole entry): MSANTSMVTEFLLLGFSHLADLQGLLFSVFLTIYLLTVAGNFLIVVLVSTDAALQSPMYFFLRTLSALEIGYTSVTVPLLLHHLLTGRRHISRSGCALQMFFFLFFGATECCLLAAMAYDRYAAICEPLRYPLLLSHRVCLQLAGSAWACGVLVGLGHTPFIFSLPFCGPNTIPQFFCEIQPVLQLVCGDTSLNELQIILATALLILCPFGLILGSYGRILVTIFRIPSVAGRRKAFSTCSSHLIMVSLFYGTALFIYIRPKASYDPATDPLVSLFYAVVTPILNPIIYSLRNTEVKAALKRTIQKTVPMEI
# Outline: as §1
# OR10A3 (Homo sapiens) = biological target: T10, OR10A3 (Homo sapiens) (UniProt P58181)
# T10 sequence (whole entry): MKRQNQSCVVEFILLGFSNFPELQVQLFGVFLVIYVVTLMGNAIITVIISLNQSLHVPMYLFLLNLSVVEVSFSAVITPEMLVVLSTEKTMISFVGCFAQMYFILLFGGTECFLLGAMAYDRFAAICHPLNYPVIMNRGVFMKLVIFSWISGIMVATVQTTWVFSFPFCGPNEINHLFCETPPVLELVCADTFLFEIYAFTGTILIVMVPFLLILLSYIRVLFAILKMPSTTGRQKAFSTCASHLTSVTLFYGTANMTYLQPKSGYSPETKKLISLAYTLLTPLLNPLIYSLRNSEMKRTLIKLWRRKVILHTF
# Outline: as §1
# OR10D3 (Homo sapiens) = biological target: T11, OR10D3 (Homo sapiens) (UniProt Q8NH80)
# T11 sequence (whole entry): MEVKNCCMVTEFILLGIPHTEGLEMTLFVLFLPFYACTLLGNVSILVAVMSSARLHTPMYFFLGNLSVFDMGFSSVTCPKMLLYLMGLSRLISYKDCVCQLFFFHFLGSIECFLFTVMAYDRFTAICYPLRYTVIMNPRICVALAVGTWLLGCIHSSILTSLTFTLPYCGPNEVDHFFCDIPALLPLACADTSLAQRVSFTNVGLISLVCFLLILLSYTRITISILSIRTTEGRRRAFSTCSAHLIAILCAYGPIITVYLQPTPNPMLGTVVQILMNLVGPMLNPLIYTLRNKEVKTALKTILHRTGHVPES
# Outline: as §1
structure (smiles),measurement,setting,value
CC1CCCCCCCCCCCCC(=O)C1 (stereo not given),odorant receptor agonist call,O5AN1,active
same,odorant receptor agonist call,OR10A2 (Homo sapiens),inactive
same,odorant receptor agonist call,OR10A4 (Homo sapiens),inactive
same,odorant receptor agonist call,OR10A5 (Homo sapiens),inactive
same,odorant receptor agonist call,OR10A6 (Homo sapiens),inactive
same,odorant receptor agonist call,OR10A7 (Homo sapiens),inactive
same,odorant receptor agonist call,OR10AC1 (Homo sapiens),inactive
same,odorant receptor agonist call,OR10AD1 (Homo sapiens),inactive
same,odorant receptor agonist call,OR10AG1 (Homo sapiens),inactive
same,odorant receptor agonist call,OR10C1 (Homo sapiens),inactive
CCC(=O)OCCCc1ccccc1,odorant receptor agonist call,OR10A6 (Homo sapiens),inactive
O=C1CCCC=CCCCCCCCCCC1,odorant receptor agonist call,O5AN1,active
CC(C)CS,odorant receptor agonist call,OR10A7 (Homo sapiens),inactive
CCCCCCCC(=O)CCCCCCC,odorant receptor agonist call,O5AN1,inactive
CC(CO)CS (stereo not given),odorant receptor agonist call,OR10A2 (Homo sapiens),inactive
same,odorant receptor agonist call,OR10A3 (Homo sapiens),inactive
same,odorant receptor agonist call,OR10A4 (Homo sapiens),inactive
same,odorant receptor agonist call,OR10A5 (Homo sapiens),inactive
same,odorant receptor agonist call,OR10A6 (Homo sapiens),inactive
same,odorant receptor agonist call,OR10A7 (Homo sapiens),inactive
same,odorant receptor agonist call,OR10AD1 (Homo sapiens),inactive
same,odorant receptor agonist call,OR10AG1 (Homo sapiens),inactive
same,odorant receptor agonist call,OR10C1 (Homo sapiens),inactive
same,odorant receptor agonist call,OR10D3 (Homo sapiens),inactive
O=C1CCCCCCCCC1,odorant receptor agonist call,O5AN1,inactive
